From ChEMBL document CHEMBL1128695, “Synthesis and antiviral activity of 8-aza analogs of chiral [2-(phosphonomethoxy) propyl]guanines” (J Med Chem, 1995)

Tests used:
[1] = test system: MT4; assay: Cytotoxic concentration required to reduce viability of mock-infected MT-4 cells (4 days); type: functional; conditions: Homo sapiens, MT4, 96 h
In short: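 Mock-infected MT-4 cells, 1×10^4/well, incubated with serial compound dilutions (DMSO stock 100 mg/mL diluted in RPMI/10% FCS) for 4 days at 37 °C, run alongside the antiviral test.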

[2] = test system: MT4; assay: Protection of MT-4 cells against the cytopathic effect of HIV-2 (8 days); type: functional, cell-based; conditions: Homo sapiens, MT4, 192 h
In short: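 MT-4 cells (1×10^4/well, RPMI/10% FCS) with compound dilutions, infected with HIV-2 ROD at 100 CCID50 (MOI 0.01). Stock from persistently infected CEM supernatant.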

[3] = Selectivity Index measured as the ratio of CC50 to that of EC50(HIV-1) values.; type: functional
In short: (§1)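 HIV-1 IIIB (100 CCID50, MOI 0.01) was added to 1×10^4 MT-4 cells per well in RPMI/10% FCS with serial compound dilutions, made from a 100 mg/mL DMSO stock. After 4 days at 37 °C, viable cells were counted by MTT. […] SI = CC50/EC50.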

[4] = Selectivity Index measured as the ratio of CC50 to that of EC50(HIV-2) values.; type: functional
In short: (§2)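 HIV-2 ROD (100 CCID50, MOI 0.01) infected 1×10^4 MT-4 cells per well in RPMI/10% FCS containing compound dilutions, made from a 100 mg/mL DMSO stock. After 8 days at 37 °C, MTT read viability. […] The CC50 comes from parallel mock-infected MT-4 cultures by MTT over 4 days. The index is the CC50/EC50 ratio.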

[5] = test system: MT4; assay: Protection of MT-4 cells against the cytopathic effect of HIV-1 (4 days); type: functional, cell-based; conditions: Homo sapiens, MT4, 96 h
In short: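 MT-4 cells (1×10^4/well, RPMI/10% FCS) with compound dilutions, infected with HIV-1 IIIB at 100 CCID50 (MOI 0.01). Stock from persistently infected H9/IIIB supernatant, titrated in C8166 by syncytia scoring.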

[6] = Selectivity Index measured as the ratio of CC50 to that of EC50 (HIV-1) values.; type: functional; in short: as §1
[7] = Selectivity Index measured as the ratio of CC50 to that of EC50 (HIV-2) values.; type: functional; in short: as §2

SMILES	CC50 [1]	EC50 [2]	Selectivity index [3]	Selectivity index [4]	EC50 [5]	Selectivity index [6]	Selectivity index [7]
C[C@@H](Cn1nc2nc(N)nc(O)c2n1)OCP(=O)(O)O	> 400 µM	73 µM	> 7.5	> 5.5	53 µM	–	–
C[C@H](Cn1nnc2c(O)nc(N)nc21)OCP(=O)(O)O	> 400 µM	200 µM	–	–	93 µM	> 4.3	2
C[C@@H](Cn1cnc2c(O)nc(N)nc21)OCP(=O)(O)O	> 400 µM	4.5 µM	–	–	4.5 µM	> 89	> 89
C[C@@H](Cn1nnc2c(O)nc(N)nc21)OCP(=O)(O)O	> 400 µM	12.5 µM	–	–	12 µM	> 33	> 32
Cc1cn([C@H]2C[C@H](N=[N+]=[N-])[C@@H](CO)O2)c(=O)[nH]c1=O [ZIDOVUDINE]	> 20 µM	–	–	–	–	–	–
C[C@H](Cn1cnc2c(O)nc(N)nc21)OCP(=O)(O)O	> 48 µM	30 µM	–	–	19 µM	2.5	1.6
C[C@H](Cn1nc2nc(N)nc(O)c2n1)OCP(=O)(O)O	> 400 µM	> 400 µM	–	–	> 400 µM	–	–
Nc1nc2c(ncn2CCOCP(=O)(O)O)c(=O)[nH]1 [GS-438]	2.4 µM	0.2 µM	–	–	0.19 µM	12.6	12
